Source: ChEMBL document CHEMBL1124273, “Synthesis and antiviral activity of certain 4-substituted and 2,4-disubstituted 7-[(2-hydroxyethoxy)methyl]pyrrolo[2,3-d]pyrimidines” (J Med Chem, 1988)
pIC50: −log10 of the molar value.

What was measured:
[1] = The compound was tested for cytotoxicity against BSC1 cell; type: functional, cell-based; conditions: Cercopithecidae, BSC-1
How it was run: (§1)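 Visual cytotoxicity was scored on uninfected cells in the plaque-reduction plates: BSC-1 (HSV-1 assay) or HFF (HCMV assay), both grown in MEM(E) with 10% FBS. Cells were examined at 35- and 60-fold magnification and scored 0 to 4+ on the day of staining for plaque counting. The highest concentration tested was 100 μM.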

[2] = test system: Cytomegalovirus; assay: Inhibitory activity against human cytomegalovirus determined by plaque reduction assay; type: functional, organism-based; conditions: Human betaherpesvirus 5
[3] = test system: HFF; assay: The compound was tested for cytotoxicity against human foreskin fibroblast cell; type: functional, cell-based; how it was run: as §1
[4] = test system: Human alphaherpesvirus 1; assay: Antiviral activity against Herpes simplex virus type 1 determined by plaque reduction assay; type: functional, organism-based
[5] = Average percent inhibition of DNA, RNA, and protein synthesis determined in KB cells; type: functional, cell-based; conditions: Homo sapiens
How it was run: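 KB cells (human oral epidermoid carcinoma) grown in MEM(H) with 5% FBS. Cytotoxicity was measured as inhibition of radioactive precursor incorporation into DNA, RNA and protein. An I50 for each was obtained by linear regression against log concentration, and the three I50 values were averaged. The highest concentration tested was 100 μM.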

[6] = The compound was tested for cytotoxicity against BSC-1 cells; type: functional, cell-based; conditions: Cercopithecidae; how it was run: as §1

| SMILES | pIC50 [1] | pIC50 [2] | pIC50 [3] | pIC50 [4] | pIC50 [5] | pIC50 [6] |
| --- | --- | --- | --- | --- | --- | --- |
| COc1nc(N)c2ccn(COCCO)c2n1 | < 4.00 | < 4.00 | < 4.00 | < 4.00 | – | – |
| OCCOCn1ccc2c(Cl)nc(Cl)nc21 | < 4.00 | 4.43 | 4.00 | < 4.00 | – | – |
| CSc1nc(Cl)c2ccn(COCCOC(C)=O)c2n1 | – | < 4.00 | 4.00 | < 4.00 | 4.48 | < 4.00 |
| Nc1nc2c(ncn2COC(CO)CO)c(=O)[nH]1 [GANCICLOVIR] | < 4.00 | 5.06 | < 4.00 | – | 3.00 | – |
| CS(=O)(=O)c1nc(N)c2ccn(COCCO)c2n1 | < 4.00 | < 4.00 | < 4.00 | < 4.00 | – | – |
| Nc1nc(N)c2ccn(COCCO)c2n1 | < 4.00 | < 4.00 | < 4.00 | < 4.00 | – | – |
| Nc1nc(O)nc2c1ccn2COCCO | < 4.00 | < 4.00 | < 4.00 | < 4.00 | – | – |
| CC(=O)Nc1nc(Cl)c2ccn(COCCO)c2n1 | < 4.00 | < 4.00 | < 4.00 | < 4.00 | 3.95 | – |
| CSc1nc(N)c2ccn(COCCO)c2n1 | < 4.00 | < 4.00 | < 4.00 | < 4.00 | – | – |
| Nc1nc(Cl)nc2c1ccn2COCCO | < 4.00 | < 4.00 | < 4.00 | < 4.00 | – | – |
| CC(=O)OCCOCn1ccc2c(Cl)nc(Cl)nc21 | < 4.00 | 4.40 | 4.00 | < 4.00 | – | – |
| Nc1nc2c(ncn2COCCO)c(=O)[nH]1 [ACYCLOVIR] | < 4.00 | 4.20 | < 4.00 | – | < 4.00 | – |
| CSc1nc(Cl)c2ccn(COCCO)c2n1 | < 4.00 | < 4.00 | 4.52 | < 4.00 | – | – |
| Nc1ncnc2c1ccn2COCCO | < 4.00 | < 4.00 | < 4.00 | < 4.00 | < 4.00 | – |
